{
  "source": "paper PMC8828683",
  "about": "(Stem Cell Reports, 2022)",
  "key": {"[1]": {"test_system": "NTERA-2 ECCs", "experiment": "Immunoblotting of total cell extracts", "format": "cell-based, human", "conditions": "NTERA-2, 1 μM Adriamycin, 24 h", "summary_of_the_method": "(§1)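 Cells were cultured with 2.5 μM test compound for up to 96 h, and attached plus unattached cells were pooled. Whole-cell RIPA lysates were run on 4–12% Bis-Tris gels, transferred to nitrocellulose and blocked in 5% milk/TBS. Primary antibodies went on overnight at 4°C, followed by infrared secondary antibodies and imager quantitation. Each blot carried untreated U2OS as a shared standard, with Ponceau-S histones for normalization and lighter exposures for quantitation. Adriamycin for 24 h (NTERA-2 1 μM, H108 2 μM) served as a DNA-break control.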"}, "[2]": {"test_system": "H108 fibroblasts", "experiment": "Immunoblotting of total cell extracts", "format": "cell-based, human", "conditions": "H108 fibroblasts; 2.5 μM WX8 or 2 μM Adriamycin 24 h", "summary_of_the_method": "as §1"}},
  "data": [
    {"smiles": "COc1cccc2c1C(=O)c1c(O)c3c(c(O)c1C2=O)C[C@@](O)(C(=O)CO)C[C@@H]3O[C@H]1C[C@H](N)[C@H](O)[C@H](C)O1", "note": "[Adriamycin, doxorubicin]", "values": [
      {"measurement": "CASP3 cleaved", "setting": "[1]", "result": "> 90", "unit": "%"},
      {"measurement": "CASP3 cleavage", "setting": "[2]", "result": "Neither WX8 nor Adriamycin induced cleavage"},
      {"measurement": "PARP cleavage", "setting": "[2]", "result": "Neither WX8 nor Adriamycin induced cleavage"}
    ]}
  ]
}
